According to ChEMBL document CHEMBL3407432, “Fused heterocycles bearing bridgehead nitrogen as potent HIV-1 NNRTIs. Part 3: optimization of [1,2,4]triazolo[1,5-a]pyrimidine core via structure-based and physicochemical property-driven approaches” (Eur J Med Chem, 2015):
Converted amounts (≈) assume the structure as drawn. Counter-ions that a name gives are not always drawn. Each block holds one compound with its values, some of them ahead of it.

Assays:
[1] = system: Human immunodeficiency virus 1; assay: Antiviral activity against HIV1 3B infected in human MT4 cells assessed as reduction in virus-induced cytopathic effect after 5 days by MTT assay; type: functional, organism-based; details: Human immunodeficiency virus 1, 3B, MT4, 120 h
Method in brief: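 MT-4 cells at 6 × 10⁵ cells/mL infected with HIV-1 IIIB stock at 100-300 CCID50. Test compounds added as serial five-fold dilutions in triplicate wells. Viability of infected cells read spectrophotometrically by MTT 5 days after infection. Values are the mean ± SD of at least two parallel tests.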

[2] = Selectivity index, ratio of CC50 for mock-infected human MT4 cells to EC50 for HIV1 3B infected in human MT4 cells; type: toxicity, cell-based; details: mock-infected MT4 cells and MT4 cells infected with HIV1 3B, read-out: Ratio CC50/EC50
[3] = Selectivity index, ratio of CC50 for mock-infected human MT4 cells to EC50 for HIV1 RES056 expressing reverse transcriptase K103N + Y181C double mutant; type: toxicity, cell-based; details: read-out: Ratio CC50/EC50
[4] = system: Human immunodeficiency virus 1; assay: Antiviral activity against HIV1 RES056 expressing reverse transcriptase K103N + Y181C double mutant infected in human MT4 cells assessed as reduction in virus-induced cytopathic effect after 5 days by MTT assay; type: functional, organism-based; details: Human immunodeficiency virus 1, RES056, MT4, 120 h
Method in brief: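 MT-4 cells resuspended at 6 × 10⁵ cells/mL, infected with HIV-1 RES056 stock at 100–300 CCID50, compound in serial five-fold dilutions in triplicate wells alongside mock-infected wells. Viability read by MTT after 5 days.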

[5] = Solubility in water at pH 7.0 after 2 hrs by HPLC-UV method; type: physicochemical
Method in brief: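 DMSO stock spiked into purified water to 1% final DMSO. Shaken 2 h at 3000 rpm at room temperature, left 1 h, then filtered through a 0.22 membrane. Filtrate quantified by HPLC-UV on a C18 column (150 × 4.6 mm) with MeOH/water 85/15 at 1.0 mL/min. Measured at pH 7, in duplicate.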

[6] = Lipophilicity, log P of the compound at pH 7.0 by HPLC method; type: physicochemical; details: buffer
Method in brief: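 Log P measured at pH 7 by HPLC, in duplicate.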

[7] = molecular target: Human immunodeficiency virus type 1 reverse transcriptase (Human immunodeficiency virus 1, UniProt Q72547); assay: Inhibition of HIV1 reverse transcriptase assessed as reduction in biotin-labeled dUTP incorporation into DNA after 1 hr using poly(A) x oligo(dT)15 template/primer hybrid, digoxigenin and biotin-labeled nucleotides
Method in brief: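 Recombinant HIV-1 RT, colorimetric ELISA kit. Poly(A)·oligo(dT)15 template/primer with biotin- and DIG-labelled dNTPs in lysis buffer ± inhibitor, 1 h at 37 °C. Serial five-fold dilutions tested. IC50 is the concentration halving labelled dUTP incorporation.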

Compound: Cc1cc(C)c(Oc2cc(NC3CCN(CC4CCCCC4)CC3)nc3ncnn23)c(C)c1
EC50 [1]: 245 nM | selectivity ratio [2]: 50 | selectivity ratio [3]: < 1 | EC50 [4]: > 13000 nM

Compound: Cc1cc(C)c(Oc2cc(NC3CCN(Cc4ccncc4)CC3)nc3ncnn23)c(C)c1
EC50 [1]: 17 nM | selectivity ratio [2]: 2650 | selectivity ratio [3]: 7 | EC50 [4]: 6400 nM

Compound: Cc1cc(C)c(Oc2cc(NC3CCN(Cc4ccccc4)CC3)nc3ncnn23)c(C)c1
EC50 [1]: 36 nM | selectivity ratio [2]: 708 | selectivity ratio [3]: < 1 | EC50 [4]: > 25000 nM

Compound: Cc1cc(C)c(Oc2cc(NC3CCN(Cc4ccc(S(C)(=O)=O)cc4)CC3)nc3ncnn23)c(C)c1
solubility at 2 h [5]: 10.3 µg/mL (≈ 19.8 µM) | EC50 [1]: 8.1 nM | selectivity ratio [2]: 2550 | logP [6]: 1.91 | selectivity ratio [3]: 2 | IC50 [7]: 500 nM | EC50 [4]: 13000 nM

Compound: Cc1cc(C)c(Oc2cc(NC3CCN(Cc4ccc(S(N)(=O)=O)cc4)CC3)nc3ncnn23)c(C)c1
EC50 [1]: 27 nM | selectivity ratio [2]: 1890 | selectivity ratio [3]: 2 | EC50 [4]: 22000 nM

Compound: COC(=O)c1ccc(CN2CCC(Nc3cc(Oc4c(C)cc(C)cc4C)n4ncnc4n3)CC2)cc1
EC50 [1]: 15 nM | selectivity ratio [2]: 686 | selectivity ratio [3]: < 1 | EC50 [4]: > 10000 nM

Compound: Cc1cc(C)c(Oc2cc(NC3CCN(Cc4ccc([N+](=O)[O-])cc4)CC3)nc3ncnn23)c(C)c1
EC50 [1]: 35 nM | selectivity ratio [2]: 522 | selectivity ratio [3]: < 1 | EC50 [4]: > 18000 nM

Compound: Cc1cc(C)c(Oc2cc(NC3CCN(Cc4ccc(C(N)=O)cc4)CC3)nc3ncnn23)c(C)c1
EC50 [1]: 21 nM | selectivity ratio [2]: 1180 | selectivity ratio [3]: < 1 | EC50 [4]: > 24000 nM

Compound: CC(=O)c1ccc(CN2CCC(Nc3cc(Oc4c(C)cc(C)cc4C)n4ncnc4n3)CC2)cc1
EC50 [1]: 8.7 nM | selectivity ratio [2]: 2060 | selectivity ratio [3]: < 1 | EC50 [4]: > 18000 nM

Compound: Cc1cc(C)c(Oc2cc(NC3CCN(Cc4ccc(Br)cc4)CC3)nc3ncnn23)c(C)c1
EC50 [1]: 92 nM | selectivity ratio [2]: 320 | selectivity ratio [3]: < 1 | EC50 [4]: > 30000 nM

Compound: Cc1cc(C)c(Oc2cc(NC3CCN(Cc4cccc(Cl)c4)CC3)nc3ncnn23)c(C)c1
EC50 [1]: 12 nM | selectivity ratio [2]: 1640 | selectivity ratio [3]: < 1 | EC50 [4]: > 20000 nM

Compound: Cc1cc(C)c(Oc2cc(NC3CCN(Cc4ccc(C#N)cc4)CC3)nc3ncnn23)c(C)c1
EC50 [1]: 20 nM | selectivity ratio [2]: 689 | selectivity ratio [3]: < 1 | EC50 [4]: > 14000 nM

Compound: Cc1cc(C)c(Oc2cc(NC3CCN(Cc4cccc(C#N)c4)CC3)nc3ncnn23)c(C)c1
EC50 [1]: 19 nM | selectivity ratio [2]: 1320 | selectivity ratio [3]: < 1 | EC50 [4]: > 25000 nM

Compound: Cc1cc(C)c(Oc2cc(NC3CCN(Cc4ccccc4C#N)CC3)nc3ncnn23)c(C)c1
EC50 [1]: 77 nM | selectivity ratio [2]: 356 | selectivity ratio [3]: < 1 | EC50 [4]: > 27000 nM

Compound: Cc1cc(C)c(Oc2cc(NC3CCN(Cc4ccc(F)cc4)CC3)nc3ncnn23)c(C)c1
EC50 [1]: 56 nM | selectivity ratio [2]: 424 | selectivity ratio [3]: < 1 | EC50 [4]: > 24000 nM

Compound: Cc1cc(C)c(Oc2cc(NC3CCN(Cc4cccc(F)c4)CC3)nc3ncnn23)c(C)c1
EC50 [1]: 104 nM | selectivity ratio [2]: ≥ 238 | selectivity ratio [3]: ≤ 1 | EC50 [4]: ≥ 39000 nM

Compound: Cc1cc(C)c(Oc2cc(NC3CCN(Cc4ccccc4F)CC3)nc3ncnn23)c(C)c1
EC50 [1]: 48 nM | selectivity ratio [2]: 520 | selectivity ratio [3]: < 1 | EC50 [4]: > 25000 nM

Compound: Cc1ccc(CN2CCC(Nc3cc(Oc4c(C)cc(C)cc4C)n4ncnc4n3)CC2)cc1
EC50 [1]: 72 nM | selectivity ratio [2]: 679 | selectivity ratio [3]: < 1 | EC50 [4]: > 49000 nM

Compound: Cc1cc(C)c(Oc2cc(NC3CCN(Cc4ccccc4C)CC3)nc3ncnn23)c(C)c1
EC50 [1]: 42 nM | selectivity ratio [2]: 590 | selectivity ratio [3]: < 1 | EC50 [4]: > 24000 nM

Compound: Cc1cc(C)c(Oc2cc(NC3CCN(Cc4ccc(F)cc4F)CC3)nc3ncnn23)c(C)c1
EC50 [1]: 90 nM | selectivity ratio [2]: 255 | selectivity ratio [3]: < 1 | EC50 [4]: > 23000 nM

Compound: Cc1cc(C)c(Oc2cc(NC3CCN(Cc4ccc(F)c(F)c4)CC3)nc3ncnn23)c(C)c1
EC50 [1]: 67 nM | selectivity ratio [2]: 346 | selectivity ratio [3]: < 1 | EC50 [4]: > 23000 nM

Compound: Cc1cc(C)c(Oc2cc(NC3CCN(Cc4cc(F)ccc4F)CC3)nc3ncnn23)c(C)c1
EC50 [1]: 98 nM | selectivity ratio [2]: 243 | selectivity ratio [3]: < 1 | EC50 [4]: > 24000 nM

Compound: Cc1cc(C)c(Oc2cc(NC3CCN(Cc4c(F)cccc4F)CC3)nc3ncnn23)c(C)c1
EC50 [1]: 439 nM | selectivity ratio [2]: 57 | selectivity ratio [3]: < 1 | EC50 [4]: > 25000 nM

Compound: COC(=O)c1ccc(NC(=O)CN2CCC(Nc3cc(Oc4c(C)cc(C)cc4C)n4ncnc4n3)CC2)c(Cl)c1
EC50 [1]: 277 nM | selectivity ratio [2]: 315 | selectivity ratio [3]: < 1 | EC50 [4]: > 86000 nM

Compound: Cc1cc(C)c(Oc2cc(NC3CCN(CC(=O)Nc4ccc(C(=O)O)cc4Br)CC3)nc3ncnn23)c(C)c1
EC50 [1]: 2280 nM | selectivity ratio [2]: 39 | selectivity ratio [3]: < 1 | EC50 [4]: > 89000 nM

Compound: CC(C)Nc1cccnc1N1CCN(C(=O)c2cc3cc(NS(C)(=O)=O)ccc3[nH]2)CC1 [DELAVIRDINE MESYLATE]
EC50 [1]: 540 nM | selectivity ratio [2]: > 67 | selectivity ratio [3]: 1 | EC50 [4]: > 36000 nM

Compound: O=c1[nH]cnc2c1ncn2[C@H]1CC[C@@H](CO)O1 [DIDANOSINE]
selectivity ratio [2]: > 9

Compound: O=C1Nc2ccc(Cl)cc2[C@@](C#CC2CC2)(C(F)(F)F)O1 [EFAVIRENZ]
EC50 [1]: 6.3 nM

solubility at 2 h [5]: < 1 µg/mL | logP [6]: > 5
Compound: Cc1cc(C#N)cc(C)c1Oc1nc(Nc2ccc(C#N)cc2)nc(N)c1Br [ETRAVIRINE]
EC50 [1]: 1.8 nM

Compound: Nc1ccn([C@@H]2CS[C@H](CO)O2)c(=O)n1 [LAMIVUDINE]
selectivity ratio [2]: > 39

Compound: Cc1ccnc2c1NC(=O)c1cccnc1N2C1CC1 [NEVIRAPINE]
EC50 [4]: ≥ 7600 nM

Compound: Cc1cn([C@H]2C[C@H](N=[N+]=[N-])[C@@H](CO)O2)c(=O)[nH]c1=O [ZIDOVUDINE]
EC50 [4]: 10 nM
